In brackets after ≈: the same amount, converted by molar mass. Activity calls are given as the source filed them. The calls are words filed in the database; no cut-off is given here.
Legend:
[1] = system: rhinovirus A39; assay: Antiviral activity against Human rhinovirus 39 assessed as reduction in virus yield after 24 to 36 hrs by agar plaque assay; type: functional; conditions: Rhinovirus A; read-out: ID50 (the source's name)
How it was run: (§1)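 Virus-yield reduction: infected monolayers given serial dilutions of compound, incubated 24–36 h at 33 °C, 3% CO₂ until cytopathic effect in controls was almost total. Monolayers then frozen and thawed; virus in supernatant titrated by plaque assay (50% plaque reduction in Hep-2 cells). ID₅₀ is the concentration inhibiting plaque formation by 50%, from dose–response curves by linear regression.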

[2] = system: rhinovirus B14; assay: Antiviral activity against Human rhinovirus 14 assessed as reduction in virus yield at 5 ug/ml added 4 to 5 hrs after infection by agar plaque assay; type: functional, organism-based
How it was run: (§2)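 HRV14 (group A, ATCC; working stocks prepared as cellular lysates in DMEM with 2% heat-inactivated FCS). Compound was added to cells at different times, from h −1 to several hours post infection, and incubated 24–36 h at 33 °C, 3% CO₂ until cytopathic effect in controls was almost total. Monolayers were then freeze-thawed and supernatant virus titrated by plaque assay.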

[3] = system: rhinovirus B14; assay: Antiviral activity against Human rhinovirus 14 assessed as reduction in virus yield after 24 to 36 hrs by agar plaque assay; type: functional; conditions: Rhinovirus B; read-out: ID50 (the source's name); how it was run: as §1
[4] = system: rhinovirus B14; assay: Antiviral activity against Human rhinovirus 14 assessed as reduction in virus yield at 5 ug/ml added within 3 hrs after infection by agar plaque assay; type: functional, organism-based; how it was run: as §2
[5] = Cytotoxicity against human HeLa cells after 24 to 72 hrs by MTT assay; type: cell-based; conditions: read-out: CD50 (the source's name)
How it was run: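 HeLa (Ohio strain) monolayers in DMEM with 1% non-essential amino acids, penicillin/streptomycin and 10% FCS at 37 °C, 5% CO₂, exposed to various compound concentrations. Morphology (rounding, shrinking, detachment) was checked by light microscopy at 24, 48 and 72 h, and viability read by MTT colorimetry. CD₅₀ is the concentration reducing control absorbance by 50%.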

[6] = Protective index, ratio of CD50 for human HeLa cells to ID50 for Human rhinovirus 14
How it was run: (§3)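 PI = CD₅₀/ID₅₀. For CD₅₀, HeLa (Ohio strain) monolayers in DMEM with 10% fetal calf serum were exposed to a range of compound concentrations at 37 °C, 5% CO₂. Morphology was checked by light microscopy at 24, 48 and 72 h. Viability read by MTT; CD₅₀ = concentration reducing control absorbance by 50%. ID₅₀ came from the plaque-reduction virus-yield assay.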

[7] = Protective index, ratio of CD50 for human HeLa cells to ID50 for Human rhinovirus 39; how it was run: as §3
[8] = system: rhinovirus B14; assay: Reversible antiviral activity against Human rhinovirus 14 assessed as reduction in virus yield by agar plaque assay; type: functional, organism-based

| Compound | IC50 [1] [µg/mL] | Activity [2] | IC50 [3] [µg/mL] | Activity [4] | CC50 [5] [µg/mL] | PI [6] | PI [7] | Activity [8] |
| --- | --- | --- | --- | --- | --- | --- | --- | --- |
| CCOC(=O)c1ccc(OCCC2CCN(c3ccc(C)nn3)CC2)cc1 [PIRODAVIR] | 0.006 (≈ 0.0162 µM) | inactive | 0.012 (≈ 0.0325 µM) | Active | 3.1 (≈ 8.39 µM) | 258 | 516 |  |
| CC(=O)c1ccc(OCCCOCCc2cc(C)no2)cc1 | 6 (≈ 19.8 µM) |  | 25 (≈ 82.4 µM) |  | 50 (≈ 165 µM) | 2 | 8 |  |
| Cc1cc(CCOCCCOc2ccc3c(c2)OCO3)on1 | 50 (≈ 164 µM) |  | 50 (≈ 164 µM) |  | 50 (≈ 164 µM) | 1 | 1 |  |
| CCOc1nc2ccc(OCCCOc3ccc(C#N)cc3)cc2o1 | 1.5 (≈ 4.43 µM) |  | 25 (≈ 73.9 µM) |  | 50 (≈ 148 µM) | 2 | 33 |  |
| CC(=O)c1ccc(OCCCOc2ccc3c(c2)OCO3)cc1 | 25 (≈ 79.5 µM) |  | 25 (≈ 79.5 µM) |  | 25 (≈ 79.5 µM) | 1 | 1 |  |
| CCOc1nc2ccc(OCCCOc3ccc(C(C)=O)cc3)cc2o1 | 0.1 (≈ 0.281 µM) | inactive | 0.5 (≈ 1.41 µM) | Active | 200 (≈ 563 µM) | 400 | 2000 | Active |
| Fc1ccc(OCCCOc2ccc3c(c2)OCO3)cc1 | 25 (≈ 86.1 µM) |  | 25 (≈ 86.1 µM) |  | 25 (≈ 86.1 µM) | 1 | 1 |  |
| CC(=O)c1ccc(OCCCOCc2ccc3c(c2)OCO3)cc1 | 6 (≈ 18.3 µM) |  | 6 (≈ 18.3 µM) |  | 50 (≈ 152 µM) | 8 | 8 |  |
| CCOC(=O)c1ccc(OCCCOCCc2cc(C)no2)cc1 | 0.07 (≈ 0.21 µM) |  | 0.07 (≈ 0.21 µM) |  | 50 (≈ 150 µM) | 714 | 714 |  |
| Cc1cc(OCCCOc2ccc3c(c2)OCO3)on1 | 12 (≈ 43.3 µM) |  | 25 (≈ 90.2 µM) |  | 50 (≈ 180 µM) | 2 | 4 |  |
| CCOc1nc2ccc(OCCCOc3ccc4c(c3)OCO4)cc2o1 | 12 (≈ 33.6 µM) |  | 25 (≈ 70 µM) |  | 200 (≈ 560 µM) | 8 | 16 |  |
